# Results from ChEMBL document CHEMBL4304781, “Development of Highly Selective Pyrimidine-Based Aldosterone Synthase (CYP11B2) Inhibitors” (ACS Med Chem Lett, 2019).
# pIC50: −log10 of the molar value.
# What was measured:
# Homo sapiens [1] = species on record: Homo sapiens; experiment: Selectivity index, ratio of IC50 for CYP19 (unknown origin) to IC50 for human recombinant CYP11B2
# Cynomolgus monkey [2] = experiment: In vivo inhibition of CYP11B2 in cynomolgus monkey assessed as reduction in ACTH-induced plasma aldosterone AUC at 1 mg/kg, po administered 10 mins prior to ACTH stimulation for 7 days relative to control; format: functional; details: Macaca fascicularis
# Method in brief: (§1)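 Conscious male cynomolgus monkeys. Day 1: vehicle, then ACTH challenge to drive adrenal steroidogenesis. Repeated after 7-day recovery with oral compound at 0.2, 1 and 3 mg/kg given 10 min before ACTH. Plasma aldosterone, cortisol, DOC and 11-deoxycortisol measured and AUCs calculated. Day 8 change expressed against each animal's own day 1 steroid AUC.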
# Cynomolgus monkey [3] = experiment: In vivo inhibition of CYP11B2 in cynomolgus monkey assessed as reduction in ACTH-induced plasma aldosterone AUC administered orally 10 mins prior to ACTH stimulation for 7 days; format: functional, organism-based; details: Macaca fascicularis; method in brief: as §1
# Homo sapiens [4] = species on record: Homo sapiens; experiment: Selectivity index, ratio of IC50 for CYP2D6 (unknown origin) to IC50 for human recombinant CYP11B2
# Macaca fascicularis = species on record: Macaca fascicularis; experiment: Selectivity index, ratio of IC50 for cynomolgus monkey CYP11B1 to IC50 for cynomolgus monkey CYP11B2
# Cynomolgus monkey [5] = experiment: Effect on ACTH-induced cortisol level in cynomolgus monkey at 0.2 to 3 mg/kg, po administered 10 mins prior to ACTH stimulation for 7 days; format: ADME, organism-based, Macaca fascicularis; details: in vivo; method in brief: as §1
# [6] = Cmax in cynomolgus monkey at 1 mg/kg, po measured after 24 or 72 hrs; format: ADME, organism-based, Macaca fascicularis; design: dose 1 mg/kg, route oral; details: in vivo
# Method in brief: (§2)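 Male cynomolgus monkeys dosed orally at 1 mg/kg in 0.5% CMC, 0.1% Tween-80, 1% DMSO. Plasma drug concentrations followed out to 24 or 72 h. Cmax, Tmax, AUC0-24 and t1/2 derived from plasma levels.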
# Aromatase = target: T1, Aromatase (Homo sapiens, UniProt P11511); experiment: Inhibition of CYP19 (unknown origin)
# T1 sequence (P11511 whole entry): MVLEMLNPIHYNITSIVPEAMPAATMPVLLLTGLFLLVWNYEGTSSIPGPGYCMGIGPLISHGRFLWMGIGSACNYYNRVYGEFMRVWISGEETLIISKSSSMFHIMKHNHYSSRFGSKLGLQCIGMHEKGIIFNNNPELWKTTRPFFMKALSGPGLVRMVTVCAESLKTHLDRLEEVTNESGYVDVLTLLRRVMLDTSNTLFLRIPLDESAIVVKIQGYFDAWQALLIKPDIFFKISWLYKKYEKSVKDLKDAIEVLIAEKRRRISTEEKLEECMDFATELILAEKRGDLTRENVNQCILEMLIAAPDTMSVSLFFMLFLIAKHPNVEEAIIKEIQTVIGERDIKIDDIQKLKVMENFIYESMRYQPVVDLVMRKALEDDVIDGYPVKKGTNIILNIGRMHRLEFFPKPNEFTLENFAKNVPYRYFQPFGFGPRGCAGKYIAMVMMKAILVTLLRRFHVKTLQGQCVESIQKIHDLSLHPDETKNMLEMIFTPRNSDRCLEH
# Homo sapiens [7] = species on record: Homo sapiens; experiment: Selectivity index, ratio of IC50 for CYP2C19 (unknown origin) to IC50 for human recombinant CYP11B2
# Homo sapiens [8] = species on record: Homo sapiens; experiment: Selectivity index, ratio of IC50 for CYP3A4 (unknown origin) to IC50 for human recombinant CYP11B2
# [9] = target: T2, Cytochrome P450 11B1, mitochondrial (Homo sapiens, UniProt P15538); experiment: Inhibition of human recombinant CYP11B1 using deoxycortisol as substrate incubated for 60 mins by cell-based HPLC analysis; format: ADME
# T2 sequence (P15538 whole entry): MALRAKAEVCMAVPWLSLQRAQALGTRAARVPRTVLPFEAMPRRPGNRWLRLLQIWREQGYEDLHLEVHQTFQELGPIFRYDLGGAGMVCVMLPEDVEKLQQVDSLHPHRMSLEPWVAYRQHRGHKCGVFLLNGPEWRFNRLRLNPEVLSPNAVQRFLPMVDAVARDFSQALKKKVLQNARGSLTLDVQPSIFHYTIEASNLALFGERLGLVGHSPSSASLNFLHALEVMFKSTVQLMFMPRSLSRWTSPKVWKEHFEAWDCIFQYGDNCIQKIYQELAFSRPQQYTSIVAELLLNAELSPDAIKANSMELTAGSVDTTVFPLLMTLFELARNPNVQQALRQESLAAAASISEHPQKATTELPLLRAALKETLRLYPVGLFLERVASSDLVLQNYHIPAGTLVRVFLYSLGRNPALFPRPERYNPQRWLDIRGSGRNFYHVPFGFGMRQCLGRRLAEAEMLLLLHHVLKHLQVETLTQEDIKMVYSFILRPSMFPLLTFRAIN
# Method in brief: (§3)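 Recombinant human CYP11B2 or CYP11B1. Substrate and product steroids both monitored by HPLC-MS. Selectivity taken as CYP11B1 IC50 / CYP11B2 IC50.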
# [10] = AUC (0 to 24 hrs) in cynomolgus monkey at 1 mg/kg, po measured after 24 or 72 hrs; format: ADME, organism-based, Macaca fascicularis; design: time < 24 hr, dose 1 mg/kg, route oral; details: in vivo; method in brief: as §2
# [11] = Tmax in cynomolgus monkey at 1 mg/kg, po measured after 24 or 72 hrs; format: ADME, organism-based, Macaca fascicularis; details: in vivo; method in brief: as §2
# Homo sapiens [12] = species on record: Homo sapiens; experiment: Selectivity index, ratio of IC50 for CYP17 (unknown origin) to IC50 for human recombinant CYP11B2
# [13] = Inhibition of cynomolgus monkey CYP11B1; format: ADME, Macaca fascicularis
# Cynomolgus monkey [14] = experiment: Effect on ACTH-induced DOC level in cynomolgus monkey at 0.2 to 3 mg/kg, po administered 10 mins prior to ACTH stimulation for 7 days; format: ADME, organism-based, Macaca fascicularis; details: in vivo; method in brief: as §1
# [15] = Half life in cynomolgus monkey at 1 mg/kg, po measured after 24 or 72 hrs; format: ADME, organism-based, Macaca fascicularis; details: in vivo; method in brief: as §2
# Cynomolgus monkey [16] = experiment: In vivo inhibition of CYP11B2 in cynomolgus monkey assessed as reduction in ACTH-induced plasma aldosterone AUC at 3 mg/kg, po administered 10 mins prior to ACTH stimulation for 7 days relative to control; format: functional; details: Macaca fascicularis; method in brief: as §1
# [17] = target: T3, Cytochrome P450 11B2, mitochondrial (Homo sapiens, UniProt P19099); experiment: Inhibition of human recombinant CYP11B2 using deoxycorticosterone as substrate incubated for 90 mins by cell-based HPLC analysis; method in brief: as §3
# T3 sequence (P19099 whole entry): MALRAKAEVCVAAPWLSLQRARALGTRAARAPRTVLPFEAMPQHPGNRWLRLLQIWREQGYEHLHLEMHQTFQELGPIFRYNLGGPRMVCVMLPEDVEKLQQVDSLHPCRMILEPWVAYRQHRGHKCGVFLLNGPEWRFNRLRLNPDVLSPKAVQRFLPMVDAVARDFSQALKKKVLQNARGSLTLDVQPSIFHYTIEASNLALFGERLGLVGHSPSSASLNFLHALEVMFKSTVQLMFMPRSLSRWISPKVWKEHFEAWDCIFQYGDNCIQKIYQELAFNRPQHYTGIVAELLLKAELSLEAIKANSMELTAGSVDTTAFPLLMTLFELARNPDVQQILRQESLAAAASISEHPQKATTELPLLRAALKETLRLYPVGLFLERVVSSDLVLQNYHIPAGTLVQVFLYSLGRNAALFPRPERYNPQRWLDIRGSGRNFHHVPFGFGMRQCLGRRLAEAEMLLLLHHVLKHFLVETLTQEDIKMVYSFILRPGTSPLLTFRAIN
# [18] = Stability in cynomolgus monkey liver microsomes assessed as parent compound remaining at 1 uM measured after 65 mins by LC/MS-MS analysis; format: ADME, Macaca fascicularis, Microsome; details: read-out: Stability
# Method in brief: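 Parent compound percentage remaining after 65 min incubation with cynomolgus monkey liver microsomes.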
# [19] = Thermodynamic solubility in phosphate free buffer pH 7.4 incubated for 24 hrs by HPLC/LCMS-MS based shake flask method; format: physicochemical; details: read-out: Therm_solubility
# [20] = Fraction unbound in cynomolgus monkey plasma incubated for 6 hrs by HPLC-MS/MS analysis; format: ADME, cell-free, Macaca fascicularis
# Cynomolgus monkey [21] = experiment: In vivo inhibition of CYP11B2 in cynomolgus monkey assessed as reduction in ACTH-induced plasma aldosterone AUC at 0.2 mg/kg, po administered 10 mins prior to ACTH stimulation for 7 days relative to control; format: functional; details: Macaca fascicularis; method in brief: as §1
# Cynomolgus monkey [22] = experiment: Effect on ACTH-induced 11-deoxycortisol level in cynomolgus monkey at 0.2 to 3 mg/kg, po administered 10 mins prior to ACTH stimulation for 7 days; format: ADME, organism-based, Macaca fascicularis; details: in vivo; method in brief: as §1
# Homo sapiens [23] = species on record: Homo sapiens; experiment: Selectivity index, ratio of IC50 for CYP2C9 (unknown origin) to IC50 for human recombinant CYP11B2
# Homo sapiens [24] = species on record: Homo sapiens; experiment: Selectivity index, ratio of IC50 for human recombinant CYP11B1 to IC50 for human recombinant CYP11B2; method in brief: as §3
# [25] = Inhibition of cynomolgus monkey CYP11B2; design: species or system Macaca fascicularis
smiles,measurement,setting,value
Fc1cc2nc(-c3cncnc3C(F)(F)F)n(C3CC3)c2cc1F,Ratio IC50,Homo sapiens [1],250
same,inhibition in vivo at 1 mg/kg,Cynomolgus monkey [2],88%
same,inhibition,Cynomolgus monkey [3],Dose-dependent effect
same,Ratio IC50,Homo sapiens [4],> 1000
same,Ratio IC50,Macaca fascicularis,702
same,Activity,Cynomolgus monkey [5],Non-Toxic
same,Cmax,[6],410 nM
same,pIC50,Aromatase,5.19
same,Ratio IC50,Homo sapiens [7],> 1000
same,Ratio IC50,Homo sapiens [8],> 1000
same,pIC50,[9],5.32
same,AUC(0-t) at 24 h,[10],7.8 µM·h
same,Tmax,[11],2 h
same,Ratio IC50,Homo sapiens [12],> 1000
same,pIC50,[13],5.05
same,Activity,Cynomolgus monkey [14],Non-Toxic
same,half-life,[15],30 h
same,inhibition in vivo at 3 mg/kg,Cynomolgus monkey [16],93%
same,pIC50,[17],7.60
same,"remaining at 65 min, 1 µM",[18],99%
same,solubility thermodynamic at 24 h,[19],9 µM
same,fraction unbound at 6 h,[20],0.16
same,inhibition in vivo at 0.2 mg/kg,Cynomolgus monkey [21],68%
same,Activity,Cynomolgus monkey [22],Non-Toxic
same,Ratio IC50,Homo sapiens [23],> 1000
same,Ratio IC50,Homo sapiens [24],190
same,pIC50,[25],7.89
